Rpn11 block: inhibitors of human proteasome Rpn11 | hit rate 0.59% among 360,000 | human 26S proteasome, Ub4-pepOG fluorescence polarization; 20S core pre-blocked with epoxomicin | calls only at 20 µM | O00487 | AID 588493;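 active = inhibition at 20 µM, scaled to each plate's controls, above about 33%, limit read from the data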
Target sequence (O00487 whole entry, looked up): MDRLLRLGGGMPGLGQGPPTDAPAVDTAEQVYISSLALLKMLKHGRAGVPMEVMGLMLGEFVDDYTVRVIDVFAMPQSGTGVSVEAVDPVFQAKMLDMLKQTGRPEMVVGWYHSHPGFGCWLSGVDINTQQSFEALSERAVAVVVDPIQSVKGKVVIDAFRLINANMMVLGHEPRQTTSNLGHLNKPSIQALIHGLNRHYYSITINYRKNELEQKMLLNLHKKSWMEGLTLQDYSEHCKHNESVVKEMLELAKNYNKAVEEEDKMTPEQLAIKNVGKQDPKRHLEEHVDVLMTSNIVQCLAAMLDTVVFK
TPT1 inh: blocks Candida albicans tRNA 2'-phosphotransferase; hit rate 0.81% among 300,000; AID 1962; inhibition, % at 5 µM; recombinant caTPT1, FP RNA substrate dephosphorylation;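 active = inhibition above the mean of all tested compounds plus 3 SD, set per screening campaign, cut at about 24% in these data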;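 also: plate controls were DMSO alone for no effect and ferristatin control at 100 nM for full effect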
HNF4A DNA FP: change in binding of human HNF4 alpha to DNA | P41235 | HNF4a-FITC DNA binding, fluorescence polarization, 1 h | activity change, % at 10 µM | hit rate 0.3% among 360,000 | AID 1224865; in the data active = activity change above about 30%, passing the limit was not always enough
CSN inh: CSN deneddylation inhibition. Purified CSN, SCF-Nedd8-OG deneddylation, fluorescence polarization. Q92905. hit rate 0.38% among 360,000. AID 651999. inhibition, % at 12.5 µM;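 active = pattern-corrected inhibition above about 35%, with an unprinted fluorescence ratio check between 0.5 and 1.5, limit read from the data, passing the limit was not always enough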;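 also: 0% = enzyme with substrate and 100% = substrate without enzyme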
Target sequence (Q92905 whole entry, looked up, one chain of several): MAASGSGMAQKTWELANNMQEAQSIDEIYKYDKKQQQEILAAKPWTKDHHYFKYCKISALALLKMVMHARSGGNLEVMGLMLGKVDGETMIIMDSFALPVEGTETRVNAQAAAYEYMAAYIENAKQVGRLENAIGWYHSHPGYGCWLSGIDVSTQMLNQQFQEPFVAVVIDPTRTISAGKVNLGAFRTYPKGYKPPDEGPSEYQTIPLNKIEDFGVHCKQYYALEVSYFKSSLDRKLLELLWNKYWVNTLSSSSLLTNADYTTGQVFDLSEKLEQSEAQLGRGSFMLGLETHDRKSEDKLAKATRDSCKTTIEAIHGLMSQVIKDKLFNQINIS
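Assay system: HEK293T-derived human Csn5 enzyme; quantity: 0.24 nM enzyme; medium: Tris/NaCl/DTT buffer, pH 7.5; also added: substrate SCFSkp2-Nedd8OG, 10 nM; doses: 12.5 µM compound; schedule: 90 min reaction at room temperature; signal: FP; read-out: % inhibition of substrate cleavage by Csn5; benchmarks: substrate-only high control, full reaction low control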
caTPT1 confirm: TPT1 (C. albicans) inhibition, confirmation; shares compounds with TPT1 inh; recombinant caTPT1, fluorescence polarization, RNase T1 coupled; inhibition, % at 5 µM; hit rate 74% among 2,400;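 active = inhibition above the primary screen limit, the mean inhibition of all tested compounds plus 3 SD, cut at about 25% in these data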
RNase T1 counter: counter-screen for TPT1 inhibitors: inhibitors of Aspergillus oryzae RNase T1. shares compounds with TPT1 inh. RNase T1 cleavage, fluorescence polarization, 1536-well. inhibition, % at 5 µM. hit rate 83% among 2,400;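 active = inhibition above the solvent-only control well mean plus 3 SD, limit set per screening run, cut at about 23% in these data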;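 also: plate controls were DMSO wells with enzyme for no effect and wells without RNase T1 for full effect; inhibitors block cleavage so intact labeled substrate keeps polarization high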
Rpn11 confirm: Rpn11 inhibition confirmation, single concentration. hit rate 29% among 1,900. shares compounds with Rpn11 block. purified human 26S proteasome, Ub4-pepOG fluorescence polarization; proteasome pretreated with epoxomicin. inhibition, % at 20 µM
MMP-2 counter-1: blocks human MMP-2, flagging nonselective RPN11 hits; shares compounds with Rpn11 block; recombinant MMP-2, FRET peptide cleavage fluorescence; inhibition, % at 20 µM; hit rate 4% among 1,900; AID 602330;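 also: human MMP-2 activated beforehand with APMA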
Thrombin inh: counter-screen for RPN11 inhibitors: inhibition of bovine thrombin; inhibition, % at 20 µM; bovine thrombin cleavage of Ub4-pepOG, fluorescence polarization; hit rate 13% among 1,900; shares compounds with Rpn11 block; AID 602333;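 active = mean inhibition at least 40% at 20 µM, or signal 3 deviations below plate average, so some actives read negative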;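 also: plate controls were thrombin with DMSO for no effect and buffer wells lacking thrombin for full effect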
CSN deneddyl val: Csn5 (human) deneddylation inhibition, single-concentration validation | shares compounds with CSN inh | Csn5 deneddylation of SCF-Nedd8OG, fluorescence polarization, 90 min | inhibition, % at 16.6 µM | hit rate 62% among 540 | AID 720654; in the data active = inhibition above about 50%;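 also: 0% = DMSO with enzyme and 100% = no enzyme wells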
MMP-2 counter-2: blocks human MMP-2 in a CSN deneddylation counter-screen; shares compounds with CSN inh; AID 720655; hit rate 33% among 540; inhibition, % at 16.6 µM; recombinant MMP-2, FRET substrate fluorescence, 60 min;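 active = corrected plate-normalized z-score of 5 or more, or -5 or less, or inhibition of 15% or more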;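 also: plate controls were DMSO wells with enzyme for no effect and buffer wells lacking MMP-2 for full effect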
Thrombin cntr: thrombin (bovine) inhibition, counter-screen for CSN hits | shares compounds with CSN inh | bovine thrombin cleavage of Ub4-pepOG, fluorescence polarization | hit rate 49% among 540 | inhibition, % at 16.6 µM;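 active = inhibition at or above a set limit, with a fluorescence interference ratio between 0.5 and a set maximum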
Numbers without * were called inactive. In the library only some 1.5% were active in any assay of this set; here they are far more common. Rule as the data show it, unless noted: active = inhibition above about 40%; inactive = the rest.

O=C(N/N=C/C=C/c1ccc([N+](=O)[O-])cc1)c1cccs1 was read as Rpn11 block active, TPT1 inh 44*, HNF4A DNA FP 56*, CSN inh 56*, caTPT1 confirm 30*, RNase T1 counter 46*, Rpn11 confirm 113*, MMP-2 counter-1 45*, Thrombin inh 41*, MMP-2 counter-2 59* and Thrombin cntr 30*.
Screening O=C(COC(=O)c1ccncc1)Nc1cc(S(=O)(=O)N2CCOCC2)ccc1Cl returned Rpn11 block inactive, HNF4A DNA FP 3 and CSN inh -3.
For O=C(OCC(=O)N1CCOCC1)c1cccc(F)c1 the results were Rpn11 block inactive, TPT1 inh -2, HNF4A DNA FP -2 and CSN inh -3.
Screening CCN(CC)c1ccc(/C=C2\CCC(/C=N/NC(=O)c3ccc(=O)n(C)c3)=C2N2CCOCC2)cc1 returned TPT1 inh 117*, HNF4A DNA FP 119, CSN inh 69*, caTPT1 confirm 113*, RNase T1 counter 112*, CSN deneddyl val 50, MMP-2 counter-2 -32* and Thrombin cntr 37*.
`CN(C)c1ccc(/C=C/c2ccc3ccccc3n2)cc1` gave TPT1 inh 60*, HNF4A DNA FP 79, CSN inh 50*, caTPT1 confirm 61*, RNase T1 counter 70*, CSN deneddyl val 88*, MMP-2 counter-2 -20 and Thrombin cntr 17*.
For Cc1occc1C(=O)N1CCN(S(=O)(=O)c2ccccc2)CC1 the results were Rpn11 block inactive, TPT1 inh 4, HNF4A DNA FP -7 and CSN inh 0.
`COc1ccc(CC(N)c2csc(NC(=O)c3cc(C(C)(C)C)nn3Cc3ccccc3)n2)cc1` (centres undefined) gave Rpn11 block inactive, HNF4A DNA FP 14 and CSN inh 7.
For CCCCN(C)C(=O)c1sc(=O)n(Cc2ccc(Cl)c(Cl)c2)c1C the results were Rpn11 block inactive, HNF4A DNA FP 3 and CSN inh -7.
`N#Cc1c(NC(=O)/C=C/C(=O)O)sc2c1CCN(Cc1ccccc1)C2` gave TPT1 inh 122*, HNF4A DNA FP 26, CSN inh 42*, caTPT1 confirm 61*, RNase T1 counter 72*, CSN deneddyl val 40, MMP-2 counter-2 2 and Thrombin cntr 46*.
For COc1ccc(/C=C2\C(=O)NC(=S)N2C(=O)c2ccc(F)cc2)cc1 the results were Rpn11 block active, TPT1 inh 148*, HNF4A DNA FP 72*, CSN inh 65*, caTPT1 confirm 156*, RNase T1 counter 145*, Rpn11 confirm active, MMP-2 counter-1 12, Thrombin inh active, MMP-2 counter-2 -38* and Thrombin cntr -53.
`Cc1cc(SCC(=O)c2ccccc2)nc(=O)[nH]1` gave Rpn11 block inactive, TPT1 inh 3, HNF4A DNA FP 6 and CSN inh 7.
Screening O=C(CCCN1C(=O)/C(=C\c2ccco2)SC1=S)Nc1ccc(O)cc1C(=O)O returned Rpn11 block active, TPT1 inh 27*, HNF4A DNA FP -39, CSN inh 48*, caTPT1 confirm 10, RNase T1 counter 18, Rpn11 confirm 8, MMP-2 counter-1 27, Thrombin inh -3, CSN deneddyl val 66*, MMP-2 counter-2 24* and Thrombin cntr 23*.
Screening Cc1cc(C)c2c(N)c(C(=O)N/N=C/c3cccnc3)sc2n1 returned Rpn11 block inactive, TPT1 inh 15, HNF4A DNA FP -1 and CSN inh 7.
CN(C(=O)c1ccc(NC(=O)Cc2ccc(NC(=O)C3CCCN(C(=O)C4CCCC4)C3)cc2)cc1)C1CC1 (centres undefined) was read as Rpn11 block inactive, HNF4A DNA FP 4 and CSN inh 4.
For CCn1c(/C=C/N(C(C)=O)c2ccccc2)[n+](CC)c2ccc(Cl)cc21 the results were Rpn11 block inactive, TPT1 inh -3, HNF4A DNA FP 1 and CSN inh 1.
Cc1cc(/C=C2\SC(=S)NC2=O)c(C)n1-c1ccccc1 was read as Rpn11 block active, TPT1 inh 73*, HNF4A DNA FP 75*, CSN inh 40*, caTPT1 confirm 69*, RNase T1 counter 83*, Rpn11 confirm 77*, MMP-2 counter-1 28, Thrombin inh 60*, CSN deneddyl val 61*, MMP-2 counter-2 23* and Thrombin cntr 31*.
`C=CCN(c1ccccc1OC)S(=O)(=O)c1cccc(C(=O)OCC(=O)c2c(N)n(C)c(=O)n(C)c2=O)c1` gave Rpn11 block inactive, HNF4A DNA FP -2 and CSN inh -1.
COc1cccc2c1cc1c(=O)n(CC(=O)NCCCN3CCN(C)CC3)nc(C)n12 was read as Rpn11 block inactive, TPT1 inh -2, HNF4A DNA FP -3 and CSN inh 1.
`O=c1c2c(nc3cc(-c4ccccc4)[nH]n13)CCS2` gave Rpn11 block inactive, TPT1 inh -1, HNF4A DNA FP 0 and CSN inh -3.
Screening CCCCN(C)CC(O)Cn1cc(/C=C/C(=O)c2cccs2)c2ccccc21 (centres undefined) returned TPT1 inh 59*, HNF4A DNA FP 24, CSN inh 41*, caTPT1 confirm 61*, RNase T1 counter 68*, CSN deneddyl val 67*, MMP-2 counter-2 -7 and Thrombin cntr 32*.
Screening COC(=O)[C@H](CCSC)NC(=O)[C@@H](Cc1cnc[nH]1)NC(=O)OCc1ccccc1 returned Rpn11 block inactive, TPT1 inh -2, HNF4A DNA FP 0 and CSN inh -2.
For O=C(/C=C/c1ccc([N+](=O)[O-])cc1)/C=C/c1ccco1 the results were Rpn11 block inactive, TPT1 inh 27*, HNF4A DNA FP -24, CSN inh 46*, caTPT1 confirm 24, RNase T1 counter 31*, CSN deneddyl val 77*, MMP-2 counter-2 10 and Thrombin cntr 9.

Screens (PubChem BioAssay)
